PubChem BioAssay
Inconclusive results are not listed.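 The calls were made as follows, unless noted: active = viability increase at or above a cutoff of the median across tested compounds plus 3 SD (cut at about 8.5% in these data, passing the limit was not always enough); inconclusive = some gains above the cutoff, reason not given; inactive = the rest.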

Columns and labels:
[1] = S. cerevisiae growth inhibition in permissive medium (OD615), pilot counter-assay for S. cerevisiae lifespan shortening project, permissive growth control (AID 705;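 active = growth inhibition above 25% in both replicates, a cutoff set 3 SD above the mean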); details: OD615, 24 h, at 10 µM, active compounds read high
Summary of the method: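 System: Engineered DeaD yeast | Buffer or medium: SC raffinose/galactose permissive medium | Doses: 10 µM single dose, 0.25% DMSO | Times: 24 h exposure, 30 °C | Measured by: OD615 turbidity read | Read-out: Yeast growth inhibition indicated by reduced 24 h OD615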

[2] = S. cerevisiae growth inhibition in restrictive medium, OD615, pilot screen, restrictive growth control, yeast lifespan reduction project (AID 706;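 active = growth inhibition above a set limit, 3 SD over mean compound inhibition, in both replicates, cut at about 43% in these data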;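 also: modified DeaD lifespan yeast strain shifted to restrictive glucose medium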); details: OD615, 48 h, at 10 µM, active compounds read high
Summary of the method: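 Assay system: engineered S. cerevisiae DeaD strain; Buffer or medium: CSMM-D glucose medium; Dosing: 10 µM compound, 0.25% DMSO; Times: cell pre-growth 4 h, compound exposure 48 h, 30 °C; Detection: absorbance (optical density) measured at 615 nm.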

[3] = doxorubicin toxicity protection in MRP-1 cells – H69AR cells, CellTiter-Glo, duplicate, MRP-1 activator project, pilot screen (AID 807); details: H69AR viability with doxorubicin, CellTiter-Glo luminescence; at 10 µM; active compounds read high;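 also: compound pretreatment 18-22 h then 72 h combined with doxorubicin; 0% = doxorubicin alone and 100% = vehicle without doxorubicin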
[4] = viability of HCT116 without oncogenic beta-catenin – human colon tumor cells, pilot screen (AID 823;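 active = cell viability at or below a set limit in both duplicate runs, the limit being the all-compound median minus 4 SD, cut at about 23% in these data, passing the limit was not always enough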;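 also: 0% = wells killed by 20 µM Hyamine and 100% = untreated DMSO cell wells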); details: HCT116 beta-catenin knockout viability, CellTiter-Glo, 60 h; at 10 µM; active compounds read low
[5] = RAM pathway blockade in budding yeast – dse1pr::URA3 reporter, 5-FOA selection, pilot screen (AID 869;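 active = inhibition over a set limit, the all-compound mean plus 3 SD, in both replicate runs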;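 also: 0% = DMSO wells with no growth and 100% = 10 µM 1-NA-PP1 with full growth; RAM network block rescues cells from 5-FOA so hits raise OD615 growth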); details: S. cerevisiae dse1pr::URA3 5-FOA growth, OD615, 2 d; at 10 µM; active compounds read high; strain carries analog-sensitive mutant Cbk1 kinase
[6] = RAM signaling pathway blockade in yeast – S. cerevisiae, Pdr1DBD-CYC8 efflux-inhibited sensitized strain, primary screen (AID 1298;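 active = RAM network inhibition above 8.4% in each of two replicates, 3 SD over the compound average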;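 also: 0% = DMSO untreated cells without growth and 100% = 10 µM 1-NA-PP1 full growth; higher means more yeast growth rescued from 5-FOA killing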); details: S. cerevisiae cbk1-as DSE1-URA3 strain, 5-FOA growth OD615, 2 d; at 50 µM; active compounds read high
[7] = viability of PTEN-null HCT116 cells – cell-based, HCT116 clonal line, CellTiter-Glo, pilot screen (AID 824;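 active = viability at or below 27.92% in each of two runs, the all-compound median minus 4 SD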;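 also: 0% = 20 µM Hyamine control and 100% = vehicle cell control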); details: HCT116 PTEN-deleted viability, 60 h, at 10 µM, active compounds read low

Cc1ccc(S(=O)(=O)c2nc(-c3cccs3)oc2SCC(N)=O)cc1
inactive: growth inhibition [1] -8.57% | growth inhibition [2] 10.4% | viability increase [3] -2.87% | viability [4] 106% | inhibition [5] -0.475% | RAM network inhibition [6] 3.22%

C=CCOC(=O)CCCC(=O)NC1CCCCC1
inactive: growth inhibition [1] -26.9% | growth inhibition [2] 5.64% | viability increase [3] -0.4% | viability [4] 95.6% | inhibition [5] 1.58% | RAM network inhibition [6] 4.88%

Cc1ccc(Cn2c(Sc3nccc(C)n3)nc3c2c(=O)[nH]c(=O)n3C)cc1
inactive: growth inhibition [1] -22.6% | growth inhibition [2] 2.41% | viability increase [3] -2.6% | viability [4] 83.5% | inhibition [5] 2.89% | RAM network inhibition [6] 3.29%

COc1ccc(Cn2c(=O)n(Cc3ccco3)c(=N)c3c4c(sc32)COC(C)(C)C4)cc1
inactive: growth inhibition [1] -17.7% | growth inhibition [2] -5.45% | viability increase [3] -5.35% | viability [4] 66.2% | inhibition [5] 0.42% | RAM network inhibition [6] 2.55%

CN(C)c1ccc(C(=O)Nc2ccc(S(=O)(=O)NC3=NCCCCC3)cc2)cc1
inactive: growth inhibition [1] -6.28% | growth inhibition [2] -8.65% | viability increase [3] -3.44% | viability [7] 99.4% | inhibition [5] 1.61% | RAM network inhibition [6] 3.12%

COc1ccc2c(c1)-c1nc(NC(=O)c3cccs3)sc1CC2
inactive: growth inhibition [1] -13.6% | growth inhibition [2] -12.2% | viability increase [3] -1.82% | viability [4] 33.6% | inhibition [5] 3.16% | RAM network inhibition [6] 1.99%

CCCCCn1c(=O)[nH]c2cc(C(=O)NCc3ccc4c(c3)OCO4)ccc2c1=O
inactive: growth inhibition [1] -12.1% | growth inhibition [2] -10.7% | viability increase [3] -6.7% | viability [4] 71.2% | inhibition [5] 3.82% | RAM network inhibition [6] 5.87%

COc1ccc(C2c3c(oc4ccccc4c3=O)C(=O)N2c2ccccn2)cc1OC (stereo not given)
inactive: growth inhibition [1] -10.4% | growth inhibition [2] -11.2% | viability increase [3] -6.93% | viability [4] 72.7% | inhibition [5] 2.8% | RAM network inhibition [6] 2.68%

CCCn1c(CN2CCN(c3cccc(Cl)c3)CC2)nc2c1c(=O)n(C)c(=O)n2C
inactive: growth inhibition [1] -4.45% | growth inhibition [2] -8.51% | viability increase [3] -4.06% | viability [7] 54% | RAM network inhibition [6] 1.38%

CCOC(=O)c1nc(-c2ccc3c(c2)OCO3)[nH]c1C
inactive: growth inhibition [1] -0.36% | growth inhibition [2] -0.67% | viability increase [3] -6.6% | viability [4] 29.7% | inhibition [5] 3.15% | RAM network inhibition [6] 1.76%

CCOC(=O)N1CCN(C(=O)C(CC(C)C)NC(=O)C2CCCCC2)CC1 (stereo not given)
inactive: growth inhibition [1] -11.7% | growth inhibition [2] -4.5% | viability increase [3] -2.13% | viability [7] 101% | inhibition [5] 0.455% | RAM network inhibition [6] 1.59%

Cc1ccsc1C(=O)OCC(=O)c1cc2ccccc2o1
inactive: growth inhibition [1] -18.1% | growth inhibition [2] -10.8% | viability increase [3] -2.86% | viability [7] 97.3% | inhibition [5] 1.28% | RAM network inhibition [6] 1.03%

Cc1ccc(S(=O)(=O)N(CC(=O)N2CCOCC2)C2CCCCC2)cc1
inactive: growth inhibition [1] -7.12% | growth inhibition [2] -1.69% | viability increase [3] -2.71% | viability [7] 103% | inhibition [5] 1.29% | RAM network inhibition [6] 1.99%

COc1ccccc1CC(=O)Nc1ccc(-c2nnc(-c3ccco3)o2)cc1
inactive: growth inhibition [1] -3.64% | growth inhibition [2] 8.35% | viability increase [3] -2.58% | viability [7] 77.7% | RAM network inhibition [6] 8.02%

Cc1cccc(N2CCN(c3nc4ccccc4n4cnnc34)CC2)c1C
inactive: growth inhibition [1] -11.7% | growth inhibition [2] -6.28% | viability increase [3] -4.42% | viability [4] 49.3% | inhibition [5] 1.89% | RAM network inhibition [6] -0.66%

CC1(C)CC(=O)C(C=NC2CC(C)(C)NC(C)(C)C2)=C(O)C1
inactive: growth inhibition [1] -1.6% | growth inhibition [2] -7.89% | viability increase [3] 0.22% | viability [7] 95.5% | inhibition [5] 1.82% | RAM network inhibition [6] 4.6%

CC(C)N(C(=O)C1CC(=O)OC12CCCCC2)C(C)C (stereo not given)
inactive: growth inhibition [1] 1.46% | growth inhibition [2] 3.32% | viability increase [3] -0.41% | viability [4] 99.1% | inhibition [5] 1.32% | RAM network inhibition [6] 0.1%

CCc1ccc(-c2nc(CSCC(=O)N3CCN(c4ncccn4)CC3)c(C)o2)cc1
inactive: growth inhibition [1] -2.9% | growth inhibition [2] -2.11% | viability increase [3] -3.72% | viability [7] 52.6% | RAM network inhibition [6] 7.89%
